The record followed here is ChEMBL document CHEMBL1145123, “Trisubstituted acridine derivatives as potent and selective telomerase inhibitors” (J Med Chem, 2003).

SMILES strings stand for the structures.

Test [1] addresses Telomerase reverse transcriptase (Homo sapiens, UniProt O14746). Put plainly: Inhibitory activity against human telomerase. The method in brief:
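Modified TRAP assay with extract protein (0.04 μg) from exponentially growing A2780 cells. The enzyme was heat-inactivated at 80 °C, then CX primer was added and 31 PCR cycles were run. Products were quantified by gel phosphorimaging or filter scintillation counting. Agents were first screened against Taq polymerase at 1–50 μM.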

Test [2] is described as follows: Cytotoxicity against ovarian carcinoma A2780 cell lines. It counts as functional, cell-based. The note with it: Homo sapiens. The method in brief: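 SRB assay. Cells were seeded at 3000–6000 per well and attached overnight. Salts dissolved in water at 500 μM were added in quadruplicate at 0.05, 0.25, 1, 5 and 25 μM final for 96 h. Cells were then fixed with cold 10% TCA and stained with 0.4% SRB. A540 was expressed as % of untreated control, and IC50 was derived.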

Test [3] in a line: […]. The note with it: Homo sapiens, A-431. It counts as functional, cell-based.
The target in test [4] is Nucleic Acid. Put plainly: (§1) Affinity constant for binding to duplex DNA. It counts as functional, Homo sapiens.
The species named for test [5] is Homo sapiens. Put plainly: Affinity constant for binding to human 22-mer quadruplex. Format: functional.
The species entered for test [6] is Homo sapiens. Described as §1. Format: functional, organism-based.

Telomerase reverse transcriptase, sequence (O14746 whole entry): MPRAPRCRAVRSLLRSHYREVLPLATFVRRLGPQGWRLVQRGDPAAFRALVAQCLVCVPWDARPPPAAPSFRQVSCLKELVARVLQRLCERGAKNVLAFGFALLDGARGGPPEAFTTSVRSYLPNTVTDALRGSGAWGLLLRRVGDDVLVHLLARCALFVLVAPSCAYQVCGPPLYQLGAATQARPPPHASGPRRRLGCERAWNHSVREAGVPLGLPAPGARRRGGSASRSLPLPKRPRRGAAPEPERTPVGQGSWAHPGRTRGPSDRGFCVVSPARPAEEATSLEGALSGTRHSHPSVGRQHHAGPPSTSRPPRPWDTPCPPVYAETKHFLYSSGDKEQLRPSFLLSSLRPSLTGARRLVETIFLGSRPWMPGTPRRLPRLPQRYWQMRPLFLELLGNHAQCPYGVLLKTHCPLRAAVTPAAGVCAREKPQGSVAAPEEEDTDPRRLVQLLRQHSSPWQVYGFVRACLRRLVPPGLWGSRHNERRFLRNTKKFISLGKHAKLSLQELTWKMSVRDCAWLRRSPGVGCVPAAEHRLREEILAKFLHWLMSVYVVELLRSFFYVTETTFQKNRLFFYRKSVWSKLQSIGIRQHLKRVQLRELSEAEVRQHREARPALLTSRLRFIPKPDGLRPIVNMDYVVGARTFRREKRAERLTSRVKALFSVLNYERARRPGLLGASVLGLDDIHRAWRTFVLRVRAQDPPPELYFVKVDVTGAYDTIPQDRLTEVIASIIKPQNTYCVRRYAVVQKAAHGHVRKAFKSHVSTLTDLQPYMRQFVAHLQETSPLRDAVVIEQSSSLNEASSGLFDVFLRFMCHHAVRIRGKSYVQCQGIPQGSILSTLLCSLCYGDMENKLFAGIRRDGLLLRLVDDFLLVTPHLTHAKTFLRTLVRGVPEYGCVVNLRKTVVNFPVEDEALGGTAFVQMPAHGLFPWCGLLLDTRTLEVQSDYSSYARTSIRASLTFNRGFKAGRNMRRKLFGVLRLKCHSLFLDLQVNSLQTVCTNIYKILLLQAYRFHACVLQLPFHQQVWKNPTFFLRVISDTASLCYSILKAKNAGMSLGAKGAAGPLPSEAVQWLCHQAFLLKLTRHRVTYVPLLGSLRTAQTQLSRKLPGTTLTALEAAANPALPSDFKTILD

As for `CSc1ccccc1Nc1c2ccc(NC(=O)CCN3CCCC3)cc2nc2cc(NC(=O)CCN3CCCC3)ccc12`, it took 0.15 µM to reach a half-maximal effect in test [1] (EC50). Also, the half-inhibitory concentration (IC50) stood at 0.1 µM in test [2] and 2.5 µM in test [3].
For `CN(C)CCNc1c2cc(NC(=O)CCN3CCCC3)ccc2nc2ccc(NC(=O)CCN3CCCC3)cc12` the same measures were 0.57 µM, 11 µM and over 25 µM.
For `O=C(CCN1CCCC1)Nc1ccc2c(NC3CCCCC3)c3cc(NC(=O)CCN4CCCC4)ccc3nc2c1` the same measures were 0.21 µM, 10 µM and 14 µM.
With `CN(C)CCCNc1c2ccc(NC(=O)CCN3CCCC3)cc2nc2ccc(NC(=O)CCN3CCCC3)cc12`, in test [1], the EC50 turned out to be 0.08 µM. The IC50 in test [2] and in test [3] was over 25 µM each time.
As to `CN(C)c1ccc(Nc2c3ccc(NC(=O)CCN4CCCC4)cc3nc3ccc(NC(=O)CCN4CCCC4)cc23)cc1`, the EC50 in test [1] came to 0.17 µM. Also, the IC50 in test [2] came out at 7.9 µM; in test [3], 10 µM.
In the case of `O=C(CCN1CCCC1)Nc1ccc2nc3ccc(NC(=O)CCN4CCCC4)cc3c(Nc3ccccc3)c2c1`, the half-maximal effective concentration (EC50) in test [1] was 1.29 µM. The IC50 in test [2] stood at 2.6 µM; in test [3], 12.5 µM.
For `CN(C)c1cccc(Nc2c3ccc(NC(=O)CCN4CCCC4)cc3nc3cc(NC(=O)CCN4CCCC4)ccc23)c1` the same measures were 0.1 µM, 7.9 µM and 2 µM.
Consider `CSc1cccc(Nc2c3ccc(NC(=O)CCN4CCCC4)cc3nc3cc(NC(=O)CCN4CCCC4)ccc23)c1`, for which it took 0.1 µM to reach a half-maximal effect in test [1] (EC50). Besides, the IC50 in test [2] was found to be 2.8 µM; in test [3], 1.3 µM.
As to `O=C(CCN1CCCC1)Nc1ccc2c(NC3CC3)c3ccc(NC(=O)CCN4CCCC4)cc3nc2c1`, the EC50 in test [1] turned out to be 0.05 µM. Further, the IC50 in test [2] is 19 µM; in test [3], over 25 µM.
For `O=C(CCN1CCCC1)Nc1ccc2c(NC3CCCCC3)c3ccc(NC(=O)CCN4CCCC4)cc3nc2c1`, in that order: 0.09 µM, 12.5 µM and 2.5 µM.
For `CN(C)c1cccc(Nc2c3cc(NC(=O)CCN4CCCC4)ccc3nc3ccc(NC(=O)CCN4CCCC4)cc23)c1` the same measures were 0.6 µM, 3.2 µM and 12.6 µM.
Regarding `Nc1cccc(Nc2c3cc(NC(=O)CCN4CCCC4)ccc3nc3ccc(NC(=O)CCN4CCCC4)cc23)c1`, the EC50 in test [1] is 1.09 µM. The figures for the IC50 in test [2] and in test [3] were 6.3 µM and over 25 µM, respectively.
For `Nc1ccccc1Nc1c2ccc(NC(=O)CCN3CCCC3)cc2nc2cc(NC(=O)CCN3CCCC3)ccc12`, the EC50 in test [1] was 0.02 µM. In addition, the IC50 in test [2] came out at 11 µM; in test [3], 7.1 µM.
For `O=C(CCN1CCCC1)Nc1ccc2c(NCc3cccnc3)c3ccc(NC(=O)CCN4CCCC4)cc3nc2c1` the same measures were 0.066 µM, over 25 µM and over 25 µM.
For `CN(C)CCNc1c2ccc(NC(=O)CCN3CCCC3)cc2nc2ccc(NC(=O)CCN3CCCC3)cc12`, in that order: 0.27 µM, over 25 µM and over 25 µM.
On to `CN(C)CCNc1c2ccc(NC(=O)CCN3CCCC3)cc2nc2cc(NC(=O)CCN3CCCC3)ccc12`, for which the response in test [1] was half-maximal at 0.018 µM (EC50). In addition, the IC50 in test [2] and in test [3] was over 25 µM in each case. Further, the Ka was 4900000 M⁻¹ in test [4] and 57000000 M⁻¹ in test [5].
Molecule `O=C(CCN1CCCC1)Nc1ccc2c(Nc3ccccc3)c3cc(NC(=O)CCN4CCCC4)ccc3nc2c1` gave an EC50 in test [1] of 1.33 µM. Further, the IC50 was 5.6 µM in test [2] and 14 µM in test [3].
For `O=C(CCN1CCCC1)Nc1ccc2c(NCCN3CCCCC3)c3ccc(NC(=O)CCN4CCCC4)cc3nc2c1`, in that order: 0.05 µM, 12.6 µM and 11.2 µM.
For `CC(=O)Nc1cccc(Nc2c3ccc(NC(=O)CCN4CCCC4)cc3nc3cc(NC(=O)CCN4CCCC4)ccc23)c1` the same measures were 0.1 µM, over 25 µM and over 25 µM.
For `COc1ccc(Nc2c3cc(NC(=O)CCN4CCCC4)ccc3nc3ccc(NC(=O)CCN4CCCC4)cc23)cc1` the same measures were 0.46 µM, 10 µM and 12.6 µM.
In test [1], `Nc1ccc(Nc2c3cc(NC(=O)CCN4CCCC4)ccc3nc3ccc(NC(=O)CCN4CCCC4)cc23)cc1` returned an EC50 of 0.2 µM. Moreover, the 50% inhibitory concentration (IC50) in test [2] and in test [3] was over 25 µM each time.
Consider `CN(C)CCCNc1c2ccc(NC(=O)CCN3CCCC3)cc2nc2cc(NC(=O)CCN3CCCC3)ccc12`, for which, in test [1], the EC50 was 0.06 µM. The IC50 in test [2] and in test [3] was over 25 µM in each case.
Molecule `COCCNc1c2ccc(NC(=O)CCN3CCCC3)cc2nc2cc(NC(=O)CCN3CCCC3)ccc12` showed an EC50 in test [1] of 0.14 µM. Also, the IC50 in test [2] and in test [3] was 10 µM in each case.
In turn, `Nc1ccc(Nc2c3ccc(NC(=O)CCN4CCCC4)cc3nc3cc(NC(=O)CCN4CCCC4)ccc23)cc1` had an EC50 in test [1] of 0.074 µM. The IC50 in test [2] and in test [3] was 25 µM in each case. Also, the Ka in test [4] was 500000 M⁻¹; in test [5], 16000000 M⁻¹.
In turn, `Nc1cccc(Nc2c3ccc(NC(=O)CCN4CCCC4)cc3nc3cc(NC(=O)CCN4CCCC4)ccc23)c1` displayed an EC50 in test [1] of 0.06 µM. For the same molecule, the IC50 in test [2] and in test [3] was 12.6 µM in each case.
`CN(C)c1ccc(Nc2c3ccc(NC(=O)CCN4CCCC4)cc3nc3cc(NC(=O)CCN4CCCC4)ccc23)cc1` showed an EC50 in test [1] of 0.115 µM. Besides, the half-inhibitory concentration (IC50) in test [2] stood at 10 µM; in test [3], 15.8 µM. Moreover, the figures for the Ka in test [6] and in test [5] were 400000 M⁻¹ and 16000000 M⁻¹, respectively.
As to `CC(=O)c1ccc(Nc2c3ccc(NC(=O)CCN4CCCC4)cc3nc3cc(NC(=O)CCN4CCCC4)ccc23)cc1`, the EC50 in test [1] came to 0.04 µM. Besides, the IC50 was found to be 3.2 µM in test [2] and 2.2 µM in test [3].
Molecule `O=C(CCN1CCCC1)Nc1ccc2c(NC3CCCCCC3)c3ccc(NC(=O)CCN4CCCC4)cc3nc2c1` gave an EC50 in test [1] of 0.21 µM. The IC50 in test [2] and in test [3] was 3.2 µM each time.
As to `Nc1ccc(Nc2c3ccc(NC(=O)CCN4CCCC4)cc3nc3ccc(NC(=O)CCN4CCCC4)cc23)cc1`, the half-maximal effective concentration (EC50) in test [1] is 0.08 µM. For the same molecule, the IC50 in test [2] and in test [3] was over 25 µM each time.
The molecule `CN(C)c1ccc(Nc2c3cc(NC(=O)CCN4CCCC4)ccc3nc3ccc(NC(=O)CCN4CCCC4)cc23)cc1` gave an EC50 in test [1] of 0.5 µM. Besides, the IC50 in test [2] is 19 µM; in test [3], over 25 µM.
For `Nc1cccc(Nc2c3ccc(NC(=O)CCN4CCCC4)cc3nc3ccc(NC(=O)CCN4CCCC4)cc23)c1`, in that order: 0.21 µM, 15.8 µM and over 25 µM.
`COc1cccc(Nc2c3cc(NC(=O)CCN4CCCC4)ccc3nc3ccc(NC(=O)CCN4CCCC4)cc23)c1` yielded an EC50 in test [1] of 2.73 µM. Also, the IC50 in test [2] turned out to be 2.5 µM; in test [3] it was 10 µM.
For `O=C(CCN1CCCC1)Nc1ccc2nc3ccc(NC(=O)CCN4CCCC4)cc3c(Nc3ccccc3O)c2c1` the same measures were 1.03 µM, 10 µM and over 25 µM.
As for `Nc1ccccc1Nc1c2ccc(NC(=O)CCN3CCCC3)cc2nc2ccc(NC(=O)CCN3CCCC3)cc12`, the EC50 in test [1] was 0.11 µM. In addition, the IC50 in test [2] was 15.8 µM; in test [3] it was over 25 µM.
For `O=C(CCN1CCCC1)Nc1ccc2c(Nc3ccc(F)cc3)c3ccc(NC(=O)CCN4CCCC4)cc3nc2c1`, in that order: 0.07 µM, 3.2 µM and 0.5 µM.
Turning to `Nc1ccccc1Nc1c2cc(NC(=O)CCN3CCCC3)ccc2nc2ccc(NC(=O)CCN3CCCC3)cc12`, a half-maximal effect in test [1] (EC50) was put at 0.17 µM. Moreover, the half-maximal inhibitory concentration (IC50) in test [2] was 17.8 µM; in test [3] it was over 25 µM.
With `CN1CCCC1CCNc1c2ccc(NC(=O)CCN3CCCC3)cc2nc2cc(NC(=O)CCN3CCCC3)ccc12` (stereo unspecified), the EC50 in test [1] was 0.018 µM. The IC50 in test [2] was over 25 µM; in test [3], 25 µM.
In the case of `O=C(CCN1CCCC1)Nc1ccc2cc3ccc(NC(=O)CCN4CCCC4)cc3nc2c1`, in test [1], the response was half-maximal at 5.2 µM (EC50). Further, the IC50 in test [2] was 2.6 µM. For the same molecule, the Ka amounted to 1100000 M⁻¹ in test [4] and 1300000 M⁻¹ in test [5].

What is called EC50 is the midpoint of the concentration-response curve. High values mean a need for much substance, low ones an effect from little substance. In general, IC50 refers to the midpoint of a concentration-inhibition curve.
